In assay [1] the test system is Bacillus subtilis. The assay is described as follows: Antibacterial activity against Bacillus subtilis 168. The format is functional, organism-based. Conditions: subsp. subtilis str. 168. Summed up: (§1)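 Agar plate diffusion: 5.5 mm susceptibility disks loaded with 5 µg pure compound (1 mg for crude extracts) placed on agar plates seeded with the test organism (B. subtilis 168, S. aureus ATCC 25923, E. coli ATCC 25922 or C. albicans); inhibition zones read after 24 h incubation at 37 °C.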

For assay [2], the system named is Staphylococcus aureus. The assay is described as follows: Antibacterial activity against Staphylococcus aureus ATCC 25923. The format is functional, organism-based. The method, boiled down: as §1
Assay [3] concerns Escherichia coli. The assay is described as follows: Antibacterial activity against Escherichia coli ATCC 25922. The format is functional, organism-based. The method, boiled down:
as §1

The subject of assay [4] is Bacillus subtilis. Kind of assay: Antibacterial activity against Bacillus subtilis 168 at 5 ug after 24 hrs by agar plate diffusion assay. The following applies: subsp. subtilis str. 168, 24 h, read-out: IZ. The format is functional. Summed up: as §1
Assay [5] has as its system Staphylococcus aureus. The assay is described as follows: Antibacterial activity against Staphylococcus aureus ATCC 25923 at 5 ug after 24 hrs by agar plate diffusion assay. The class given is functional. Conditions: ATCC 25923, 24 h, read-out: IZ. The method, boiled down: as §1
Assay [6] has as its system Escherichia coli. The assay is described as follows: Antibacterial activity against Escherichia coli ATCC 25922 at 5 ug after 24 hrs by agar plate diffusion assay. The format is functional, organism-based. The method, boiled down: as §1
Assay [7] deals with Candida albicans. Kind of assay: Antifungal activity against Candida albicans at 5 ug after 24 hrs by agar plate diffusion assay. The format is functional, organism-based. The method, boiled down:
as §1

Active and inactive are the calls of the source. No cut-off for these calls is given here.

For `CC1CCCCCC(O)C(=O)C(SC2CC(=O)OC(C)CCCCCC(O)C2=O)CC(=O)O1` (centres undefined), the result in assay [1], in assay [2] and in assay [3] was inactive.
Consider `COC(=O)C(O)CSC1CC(=O)OC(C)CCCCCC(O)C1=O` (centres undefined), for which the result in assay [1], in assay [2] and in assay [3] was inactive.
As for `CC(=O)OCc1ccc(C(=O)O)o1` [ACETYL SUMIKI'S ACID], the zone of inhibition at 5 µg/disc in assay [4] and in assay [5] was 7 mm each time. Moreover, the “inhibition zone (IZ)” value in assay [6] and in assay [7] was “inactive” throughout.
As to `O=C(O)c1ccc(CO)o1` [SUMIKI'S ACID], the zone of inhibition at 5 µg/disc in assay [4] and in assay [5] was 7 mm in each case. Moreover, the “inhibition zone (IZ)” value in assay [6] and in assay [7] was “inactive” each time.

The values are drawn from ChEMBL document CHEMBL1150820, “New macrolides and furan carboxylic acid derivative from the sponge-derived fungus Cladosporium herbarum” (2001).
